Laboratory results: ChEMBL document CHEMBL1153851, “(+/-)-3,4-Dihydroxy-8,9-methylenedioxypterocarpan and derivatives: cytotoxic effect on human leukemia cell lines” (Eur J Med Chem, 2009)

Columns and labels:
K562 = experiment: Cytotoxicity against human K562 cells assessed as cell viability after 72 hrs by MTT assay; format: functional, cell-based; conditions: K562, 72 h
Procedure, shortened: (§1)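 Cells were kept in RPMI 1640 with 5 × 10^-5 M β-mercaptoethanol, 25 mM Hepes (pH 7.4) and 10% heat-inactivated FCS. Daudi received 20% FCS, and Lucena I received 60 nM vincristine to maintain resistance. Cells were seeded at 2 × 10⁴ cells/mL with compound (0.1–50) for 72 h at 37 °C, 5% CO₂. MTT (5 mg/mL stock) was added for 3 h, formazan was dissolved in DMSO, and A490 was read. Triplicate points; mean of ≥3 experiments.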

HL-60 = experiment: Cytotoxicity against human HL60 cells assessed as cell viability after 72 hrs by MTT assay; format: functional, cell-based; conditions: HL-60, 72 h; procedure, shortened: as §1
Jurkat = experiment: Cytotoxicity against human Jurkat cells assessed as cell viability after 72 hrs by MTT assay; format: functional, cell-based; procedure, shortened: as §1
Daudi = experiment: Cytotoxicity against human Daudi cells assessed as cell viability after 72 hrs by MTT assay; format: functional, cell-based; procedure, shortened: as §1
[1] = Cytotoxicity against human K562-Lucena 1 cells assessed as cell viability after 72 hrs by MTT assay; format: functional, cell-based; conditions: K562-Lucena 1, 72 h; procedure, shortened: as §1
[2] = Toxicity against PHA-activated human peripheral lymphocytes assessed as cell viability after 72 hrs by MTT assay; format: cell-based, Lymphocyte
Procedure, shortened: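 PBMC from healthy-volunteer heparinized blood were isolated by Ficoll-Hypaque gradient and resuspended at 10⁶ cells/mL in supplemented RPMI 1640. They were stimulated with PHA and exposed to compound at 2.5–10 µM for 72 h. Controls received diluent without PHA. Viability was read by MTT. Triplicate points; mean ± SD of ≥3 experiments.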

Row | Structure (SMILES) | IC50 (K562) | IC50 (HL-60) | IC50 (Jurkat) | IC50 (Daudi) | IC50 [1] | IC50 at 72 h [2]
1 | Oc1ccc2c(c1O)OC[C@@H]1c3cc4c(cc3O[C@H]21)OCO4 | 3 µM | 2.1 µM | 7.6 µM | 2.8 µM | 3.7 µM | –
2 | Oc1cc2c(cc1O)[C@@H]1Oc3cc4c(cc3[C@@H]1CO2)OCO4 | > 20 µM | > 20 µM | – | – | > 50 µM | –
3 | O=C1C=CC2=C(OC[C@@H]3c4cc5c(cc4O[C@H]23)OCO5)C1=O (racemic) | – | – | – | 0.9 µM | – | 2.4 µM
4 | COc1cc2c(cc1O)[C@H]1COc3c(ccc(O)c3O)[C@H]1O2 (racemic) | > 10 µM | 6.4 µM | – | – | > 20 µM | –
5 | Oc1ccc2c(c1)OC[C@@H]1c3cc4c(cc3O[C@H]21)OCO4 [(+)-MAACKIAIN] | > 50 µM | > 50 µM | – | – | > 50 µM | –
